Tests used:
[1] = biological target: T1, Protein farnesyltransferase (Homo sapiens, UniProt P49354+P49356); experiment: Inhibition of Farnesyltransferase from Ras-CVLS or Ras-CVLL in Cos-7 monkey kidney cells; format: cell-based, Chlorocebus aethiops
[2] = biological target: geranylgeranyltransferase type-I (Rattus norvegicus, UniProt P53610+Q04631); experiment: Inhibition of rat Geranylgeranyl transferase (GGPT); format: protein-complex assay
[3] = biological target: T1, Protein farnesyltransferase; experiment: In vitro inhibition of farnesyltransferase farnesylation of the H-ras oncogene; format: protein-complex assay
[4] = In vivo antitumor efficacy in nude mice 0-24 hr after peroral dose of 25 mg/kg expressed as Area under the curve; format: ADME, organism-based; design: time < 24 hr, dose 25 mg/kg, route oral; conditions: nude, mouse, po
Procedure, shortened: (§1)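 Serum pharmacokinetics in nude mice or cynomolgus monkeys after oral (po) or iv dosing. Compounds were given as hydrochloride salts in 20% HPβCD unless otherwise noted. Other formulations were the hydrochloride salt in saline, the micronized free base in 20% HPβCD or corn oil (po) with saline for iv, or the hydrochloride salt in 0.4% methyl cellulose (po).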

Mus musculus [5] = experiment: In vivo antitumor efficacy after peroral dose of 25 mg/kg in mice expressed as duration for which compound was present above IC50; format: ADME, organism-based; design: dose 25 mg/kg, route oral; conditions: po; procedure, shortened: as §1
[6] = In vivo antitumor efficacy in nude mice by injecting a dose of 25 mg/kg, as HCl salt in saline solution, iv and the total drug exposure was determined. (0-24hr); format: ADME, organism-based; design: time < 24 hr, dose 25 mg/kg, route intravenous; conditions: mouse
[7] = (§2) Maximal plasma concentration in nude mice after 25 mg/kg oral dose; format: ADME, organism-based; design: dose 25 mg/kg, route oral; conditions: mouse; procedure, shortened: as §1
[8] = In vivo antitumor efficacy in nude mice by injecting a dose of 25 mg/kg iv and serum half-life was determined; format: ADME, organism-based; design: dose 25 mg/kg, route intravenous; conditions: mouse; procedure, shortened: as §1
[9] = Oral bioavailability in mouse (nude) (dose of 25 mg/kg); format: ADME, organism-based; conditions: in vivo; procedure, shortened: as §1
[10] = In vivo antitumor efficacy in nude mice by injecting a dose of 25 mg/kg, as HCl salt in saline solution, iv and the serum half-life was determined; format: ADME, organism-based; design: dose 25 mg/kg, route intravenous; conditions: mouse
[11] = as §2; format: ADME, organism-based; design: dose 25 mg/kg, route oral; conditions: mouse; remark: listed apart in the source
Mus musculus [12] = experiment: In vivo antitumor efficacy in nude mice by injecting a dose of 25 mg/kg, as HCl salt in saline solution, perorally and the duration of action was reported; format: ADME, organism-based; design: dose 25 mg/kg, route oral; conditions: po
[13] = Oral bioavailability in mouse (nude) (dose 25 mg/kg i.v.); format: ADME, organism-based; conditions: in vivo
[14] = In vivo antitumor efficacy in nude mice by injecting a dose of 25 mg/kg, as HCl salt in saline solution, perorally and the total drug exposure was determined (0-24hr); format: ADME, organism-based; design: time < 24 hr, dose 25 mg/kg, route oral; conditions: mouse, po
[15] = In vivo antitumor efficacy in nude mice 0-24 hr after intravenous dose of 25 mg/kg expressed as Area under the curve; format: ADME, organism-based; design: time < 24 hr, dose 25 mg/kg, route intravenous; conditions: mouse; procedure, shortened: as §1

| SMILES | IC50 [1] | IC50 [2] | IC50 [3] | other results |
| --- | --- | --- | --- | --- |
| O=C(Nc1ccccn1)N1CCN(C2c3ccc(Cl)cc3CCc3cccnc32)CC1 (stereo not given) | 1300 nM | > 46000 nM |  |  |
| CCCC[C@H]1CN(C2c3ccc(Cl)cc3CCc3cc(Br)cnc32)CCN1C(=O)Cc1cc[n+]([O-])cc1 (stereo not given in full) | 630 nM | > 34200 nM | 60 nM | AUC at 24 h [4]: 43200 ng·h/mL; Time above IC50 (Mus musculus [5]): 7 h; AUC at 24 h [6]: 91400 ng·h/mL; Cmax [7]: 11.5 µM; half-life [8]: 120 min; bioavailability [9]: 47% |
| O=C(CC1CCNCC1)N1CCN(C2c3ccc(Cl)cc3CCc3cc(Br)cnc32)CC1 (stereo not given) | 170 nM | > 38000 nM | 72 nM | half-life [10]: 120 min; Cmax [11]: 3 µM; AUC at 24 h [6]: 27200 ng·h/mL; Time above IC50 (Mus musculus [12]): 24 h; bioavailability [13]: 65%; AUC at 24 h [14]: 17600 ng·h/mL |
| O=C(Cc1ccc[n+]([O-])c1)N1CCN(C2c3ccc(Cl)cc3CCc3cccnc32)CC1 (stereo not given) |  |  |  | AUC at 24 h [4]: 11000 ng·h/mL; Time above IC50 (Mus musculus [5]): 4 h; Cmax [7]: 12 µM; half-life [8]: 36 min; bioavailability [9]: 89%; AUC at 24 h [15]: 12300 ng·h/mL |
| O=C(Cc1cc[n+]([O-])cc1)N1CCN([C@H]2c3ccc(Cl)cc3CCc3cccnc32)CC1 | 5000 nM |  | 490 nM | AUC at 24 h [4]: 15500 ng·h/mL; Time above IC50 (Mus musculus [5]): 4 h; AUC at 24 h [6]: 21500 ng·h/mL; Cmax [7]: 10 µM; half-life [8]: 48 min; bioavailability [9]: 72% |
| O=C(Nc1cccnc1)N1CCN(C2c3ccc(Cl)cc3CCc3cccnc32)CC1 (stereo not given) | 4800 nM | > 46000 nM |  |  |
| CCCNC(=O)N1CCC(CC(=O)N2CCN(C3c4ccc(Cl)cc4CCc4cc(Br)cnc43)CC2)CC1 (stereo not given) | 1500 nM | > 33000 nM | 100 nM |  |
| CN(C)c1ccc(CC(=O)N2CCN(C3c4ccc(Cl)cc4CCc4cccnc43)CC2)cc1 (stereo not given) |  | 42000 nM |  |  |
| CN1CCC(NC(=O)N2CCN(C3c4ccc(Cl)cc4CCc4cc(Br)cnc43)CC2)CC1 (stereo not given) | 530 nM | > 38000 nM | 41 nM |  |
| CC(C)(C(=O)N1CCN(C2c3ccc(Cl)cc3CCc3cc(Br)cnc32)CC1)c1ccc[n+]([O-])c1 (stereo not given) | 2200 nM |  | 380 nM | AUC at 24 h [4]: 11700 ng·h/mL; Time above IC50 (Mus musculus [5]): 4 h; Cmax [7]: 11 µM; half-life [8]: 36 min; bioavailability [9]: 47%; AUC at 24 h [15]: 25000 ng·h/mL |
| O=C(/C=C/c1cccnc1)N1CCN(C2c3ccc(Cl)cc3CCc3cccnc32)CC1 (stereo not given) |  | > 50000 nM | 2600 nM |  |
| O=C(Nc1ccncc1)N1CCN(C2c3ccc(Cl)cc3CCc3cccnc32)CC1 (stereo not given) |  | > 40000 nM |  |  |
| CN1CCCC(CC(=O)N2CCN(C3c4ccc(Cl)cc4CCc4cc(Br)cnc43)CC2)C1 (stereo not given) |  | > 38000 nM |  | half-life [10]: 342 min; Cmax [11]: 2 µM; AUC at 24 h [6]: 14900 ng·h/mL; Time above IC50 (Mus musculus [12]): 24 h; bioavailability [13]: 100%; AUC at 24 h [14]: 17000 ng·h/mL |
| CC(C)(C(=O)N1CCN(C2c3ccc(Cl)cc3CCc3cc(Br)cnc32)CC1)c1cccnc1 (stereo not given) | 900 nM |  | 300 nM |  |
| CN1CCC(OC(=O)N2CCN(C3c4ccc(Cl)cc4CCc4cc(Br)cnc43)CC2)CC1 (stereo not given) | > 5000 nM |  | 310 nM |  |
| O=C(CC1CCNCC1)N1CCN([C@@H]2c3ccc(Cl)cc3CCc3cc(Br)cnc32)CC1 | 560 nM |  | 87 nM |  |
| COCC[C@H]1CN(C2c3ccc(Cl)cc3CCc3cc(Br)cnc32)CCN1C(=O)Cc1cc[n+]([O-])cc1 (stereo not given in full) | < 250 nM |  | 34 nM | AUC at 24 h [4]: 19900 ng·h/mL; Time above IC50 (Mus musculus [5]): 7 h; Cmax [7]: 9 µM |
| CC(=O)N1CCC(CC(=O)N2CCN(C3c4ccc(Cl)cc4CCc4cccnc43)CC2)CC1 (stereo not given) | 2700 nM |  | 870 nM |  |
| CC(=O)N1CCC(C(=O)N2CCN([C@H]3c4ccc(Cl)cc4CCc4cccnc43)CC2)CC1 | 6500 nM |  | 1800 nM |  |
| O=C(Cc1ccc[n+]([O-])c1)N1CCN(C2c3ccc(Cl)cc3CCc3ccc[n+]([O-])c32)CC1 (stereo not given) | > 20000 nM |  | 3800 nM |  |
| O=C(Oc1cccnc1)N1CCN([C@@H]2c3ccc(Cl)cc3CCc3cccnc32)CC1 | 6900 nM |  | 1280 nM |  |

| SMILES | IC50 [1] | IC50 [2] | IC50 [3] | other results |
| --- | --- | --- | --- | --- |
| CNC(=O)N1CCC(CC(=O)N2CCN(C3c4ccc(Cl)cc4CCc4cc(Br)cnc43)CC2)CC1 (stereo not given) | 750 nM | > 35000 nM | 50 nM | half-life [10]: 30 min; Cmax [11]: 80 µM; AUC at 24 h [6]: 9900 ng·h/mL; Time above IC50 (Mus musculus [12]): 4 h; bioavailability [13]: 100%; AUC at 24 h [14]: 33300 ng·h/mL |
| CC(=O)N1CCC(CC(=O)N2CCN(C3c4ccc(Cl)cc4CCc4cc(Br)cnc43)CC2)CC1 (stereo not given) | 590 nM | > 34000 nM | 102 nM | half-life [10]: 22.2 min; Cmax [11]: 3 µM; AUC at 24 h [6]: 9510 ng·h/mL; Time above IC50 (Mus musculus [12]): 2 h; bioavailability [13]: 28.8%; AUC at 24 h [14]: 2740 ng·h/mL |
| O=C(Cc1cccnc1)N1CCN(C2c3ccc(Cl)cc3CCc3cc(Br)cnc32)CC1 (stereo not given) | 850 nM | > 10000 nM | 170 nM |  |
| O=C(Cc1ccccn1)N1CCN(C2c3ccc(Cl)cc3CCc3cccnc32)CC1 (stereo not given) |  | > 46000 nM |  |  |
| N[C@@H](CO)C(=O)N1CCC(CC(=O)N2CCN(C3c4ccc(Cl)cc4CCc4cc(Br)cnc43)CC2)CC1 (stereo not given in full) | 1050 nM | > 33000 nM | 104 nM |  |
| O=C(Oc1cccnc1)N1CCN([C@H]2c3ccc(Cl)cc3CCc3cccnc32)CC1 | 3900 nM |  | 820 nM |  |
| O=C(Nc1cccnc1)N1CCN([C@H]2c3ccc(Cl)cc3CCc3cccnc32)CC1 | 7300 nM |  | 460 nM |  |
| O=C(Nc1cc[n+]([O-])cc1)N1CCN(C2c3ccc(Cl)cc3CCc3cc(Br)cnc32)CC1 (stereo not given) | 5800 nM |  | 210 nM |  |
| CN1CCC(CC(=O)N2CCN([C@H]3c4ccc(Cl)cc4CCc4cc(Br)cnc43)CC2)CC1 |  | > 38000 nM |  |  |
| CC(=O)N1CCC(CC(=O)N2CCN([C@H]3c4ccc(Cl)cc4CCc4cccnc43)CC2)CC1 | 6200 nM |  | 1600 nM |  |
| O=C(Nc1cccnc1)N1CCN(C2c3ccc(Cl)cc3CCc3cc(Br)cnc32)CC1 (stereo not given) | 3700 nM | > 10000 nM | 210 nM |  |
| O=C(Cc1ccc(Br)cc1)N1CCN(C2c3ccc(Cl)cc3CCc3cccnc32)CC1 (stereo not given) | 5100 nM | > 50000 nM |  |  |
| CC(C)(C(=O)N1CCN(C2c3ccc(Cl)cc3CCc3cc(Br)cnc32)CC1)c1cc[n+]([O-])cc1 (stereo not given) | 5000 nM |  | 390 nM |  |
| CN1CCC(CC(=O)N2CCN([C@@H]3c4ccc(Cl)cc4CCc4cc(Br)cnc43)CC2)CC1 |  | > 38000 nM |  |  |
| O=C(CN1C(=O)c2ccccc2C1=O)N1CCN(C2c3ccc(Cl)cc3CCc3cccnc32)CC1 (stereo not given) |  | > 40000 nM |  |  |
| O=C(Nc1ccccc1)N1CCN(C2c3ccc(Cl)cc3CCc3cccnc32)CC1 (stereo not given) |  | > 40000 nM | 1090 nM |  |
| CN1CCC(CC(=O)N2CCN(C3c4ccc(Cl)cc4CCc4c(Cl)ccnc43)CC2)CC1 (stereo not given) | 5700 nM |  | 450 nM |  |
| O=C(Oc1cccnc1)N1CCN(C2c3ccc(Cl)cc3CCc3cccnc32)CC1 (stereo not given) | 3000 nM |  | 500 nM |  |
| CC(=O)C1CCC(C(=O)N2CCN(C3c4ccc(Cl)cc4CCc4cccnc43)CC2)CC1 (stereo not given) | 4900 nM | > 43000 nM | 1240 nM |  |
| O=C(Oc1ccc[n+]([O-])c1)N1CCN(C2c3ccc(Cl)cc3CCc3cc(Br)cnc32)CC1 (stereo not given) | 6000 nM |  | 280 nM |  |
| O=C(C(c1ccccc1)c1ccccc1)N1CCN(C2c3ccc(Cl)cc3CCc3cccnc32)CC1 (stereo not given) |  | > 50000 nM |  |  |

Reference: ChEMBL document CHEMBL1131493, “Inhibitors of farnesyl protein transferase. 4-Amido, 4-carbamoyl, and 4-carboxamido derivatives of 1-(8-chloro-6,11-dihydro-5H-benzo[5,6]- cyclohepta[1,2-b]pyridin-11-yl)piperazine and 1-(3-bromo-8-chloro-6,11- dihydro-5H-benzo[5,6]cyclohepta[1,2-b]pyridin-11-yl)piperazine” (J Med Chem, 1998)
